What was measured:
Mouse [1] = experiment: concentration in plasma after dosing; settings: 5 min; dosed: 2,4-Dichlorophenoxyacetic acid; 2.0 mg/kg; oral; Male; B6C3F1
Rat [2] = experiment: concentration in plasma after dosing; settings: dosed: 2,4-Dichlorophenoxyacetic acid, 7.0 mg/kg, oral, Male, Sprague-Dawley
Mouse [3] = experiment: concentration in plasma after dosing; settings: 0.25 h; dosed: 2-Hydroxy-4-methoxybenzophenone; 50 mg/kg; iv; Male; B6C3F1
Rat [4] = experiment: concentration in plasma after dosing; settings: dosed: 2-Hydroxy-4-methoxybenzophenone, 500 mg/kg, oral, Male, F344
Rat [5] = experiment: concentration in plasma after dosing; settings: dosed: 2-Hydroxy-4-methoxybenzophenone, 100 mg/kg, oral, Male, F344
Rat [6] = experiment: concentration in plasma after dosing; settings: 2 min; dosed: Methyleugenol; 37 mg/kg; oral; Female; F344/N
Rat [7] = experiment: concentration in kidney after dosing; settings: 6 h; dosed: Perfluorohexane-1-sulphonic acid – potassium salt; 16 mg/kg; oral; Female; F344
Rat [8] = experiment: concentration in liver after dosing; settings: 192 h; dosed: Perfluorohexane-1-sulphonic acid – potassium salt; 16 mg/kg; oral; Female; F344
Rat [9] = experiment: concentration in liver after dosing; settings: 12 h; dosed: Perfluorohexane-1-sulphonic acid – potassium salt; 16 mg/kg; oral; Female; Harlan Sprague Dawley
Rat [10] = experiment: concentration in kidney after dosing; settings: 3 h; dosed: Perfluorohexane-1-sulphonic acid – potassium salt; 16 mg/kg; oral; Female; Harlan Sprague Dawley
Rat [11] = experiment: concentration in liver after dosing; settings: 12 h; dosed: Perfluorohexane-1-sulphonic acid – potassium salt; 16 mg/kg; oral; Female; F344
Rat [12] = experiment: concentration in liver after dosing; settings: 6 h; dosed: Perfluorohexane-1-sulphonic acid – potassium salt; 16 mg/kg; oral; Female; F344
Rat [13] = experiment: concentration in plasma after dosing; settings: 0.5 h; dosed: Primidone; 130 mg/kg; oral; Male; Harlan Sprague Dawley
Rat [14] = experiment: concentration in plasma after dosing; settings: 9 h; dosed: Primidone; 30 mg/kg; oral; Female; F344
Rat [15] = experiment: concentration in plasma after dosing; settings: 12 h; dosed: Primidone; 130 mg/kg; oral; Female; F344
Rat [16] = experiment: concentration in plasma after dosing; settings: 3 h; dosed: Primidone; 130 mg/kg; oral; Female; F344
Rat [17] = experiment: concentration in plasma after dosing; settings: 6 h; dosed: Primidone; 30 mg/kg; oral; Female; F344
Rat [18] = experiment: concentration in plasma after dosing; settings: 6 h; dosed: Primidone; 130 mg/kg; oral; Female; F344
Rat [19] = experiment: concentration in plasma after dosing; settings: dosed: Pyridine, 25 mg/kg, oral, Male, F344
Rat [20] = experiment: concentration in plasma after dosing; settings: 2 h; dosed: Pyridine; 5 mg/kg; oral; Male; F344
Rat [21] = experiment: concentration in plasma after dosing; settings: dosed: Pyridine, 5 mg/kg, oral, Male, F344
Rat [22] = experiment: concentration in plasma after dosing; settings: 10 min; dosed: alpha-Thujone; 25 mg/kg; oral; Male; Harlan Sprague Dawley
Rat [23] = experiment: concentration in plasma after dosing; settings: 10 min; dosed: alpha-Thujone; 25 mg/kg; oral; Male; Harlan Sprague Dawley; remark: listed apart in the source
Rat [24] = experiment: concentration in brain after dosing; settings: 2 min; dosed: alpha-Thujone; 50 mg/kg; oral; Female; Harlan Sprague Dawley
Rat [25] = experiment: concentration in plasma after dosing; settings: 1.5 h; dosed: alpha-Thujone; 25 mg/kg; oral; Male; Harlan Sprague Dawley
Rat [26] = experiment: concentration in brain after dosing; settings: 2 min; dosed: alpha-Thujone; 50 mg/kg; oral; Female; Harlan Sprague Dawley; remark: listed apart in the source
Rat [27] = experiment: concentration in brain after dosing; settings: 6 h; dosed: alpha-Thujone; 25 mg/kg; oral; Male; Harlan Sprague Dawley
Rat [28] = experiment: concentration in brain after dosing; settings: 0.5 h; dosed: alpha-Thujone; 50 mg/kg; oral; Male; Harlan Sprague Dawley
Rat [29] = experiment: concentration in plasma after dosing; settings: 1.5 h; dosed: alpha-Thujone; 50 mg/kg; oral; Female; Harlan Sprague Dawley
Rat [30] = experiment: concentration in brain after dosing; settings: 3 h; dosed: alpha-Thujone; 25 mg/kg; oral; Male; Harlan Sprague Dawley
Rat [31] = experiment: concentration in brain after dosing; settings: 0.5 h; dosed: alpha-Thujone; 25 mg/kg; oral; Male; Harlan Sprague Dawley
Rat [32] = experiment: concentration in plasma after dosing; settings: 1.5 h; dosed: alpha-Thujone; 50 mg/kg; oral; Female; Harlan Sprague Dawley; remark: listed apart in the source
Rat [33] = experiment: concentration in brain after dosing; settings: 10 min; dosed: alpha-Thujone; 50 mg/kg; oral; Female; Harlan Sprague Dawley
human = experiment: concentration in blood after dosing; negative times count back from the end of exposure; settings: dosed: trichloroethylene, 100 ppm, inhalation, duration: 6 hr, female
In short: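 Data points giving concentration or amount against time came from published in vivo toxicokinetic studies and from two structured collections. PubMed searching, classifier screening and manual review located the studies. Most points were digitised from plot screenshots using WebPlotDigitizer, the rest were copied from tables, and all keep their reported units.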

O=C(O)COc1ccc(Cl)cc1Cl [2,4-Dichlorophenoxyacetic acid]
Settings | concentration in plasma [ng/mL]
Mouse [1] | 4560

Rat [2]
Settings | concentration in plasma [ng/mL]
0.25 h | 9530
0.5 h | 10100
2 h | 13900
2.5 min | 4360
3 h | 2020
4 h | 2030
5 h | 3730
6 h | 776
10 min | 8480

O=C(c1ccccc1)c1ccc(O)cc1O [2,4-Dihydroxybenzophenone]
Settings | concentration in plasma [ng/mL]
Mouse [3] | 1970

concentration in plasma [ng/mL]
Settings | 0.5 h | 5 h | 10 h | 10 min
Rat [4] | – | – | 107 | 78.6
Rat [5] | 142 | 65.6 | – | –

C=CCc1ccc(OC)c(OC)c1 [Methyleugenol]
Settings | concentration in plasma [ng/mL]
Rat [6] | 308

O=S(=O)([O-])C(F)(F)C(F)(F)C(F)(F)C(F)(F)C(F)(F)C(F)(F)F.[K+] [Perfluorohexane-1-sulphonic acid – potassium salt]
Settings | concentration in kidney [ng/g] | concentration in liver [ng/g]
Rat [7] | 39300 | –
Rat [8] | – | 40300
Rat [9] | – | 39800
Rat [10] | 31500 | –
Rat [11] | – | 75600
Rat [12] | – | 80400

CCC1(c2ccccc2)C(=O)NCNC1=O [Primidone]
Settings | concentration in plasma [ng/mL]
Rat [13] | 47900
Rat [14] | 6000
Rat [15] | 3100
Rat [16] | 50400
Rat [17] | 12100
Rat [18] | 58400

c1ccncc1 [Pyridine]
concentration in plasma [ng/mL]
Settings | Rat [19] | Rat [21]
0.5 h | 15300 | 3090
6 h | 15100 | 1000

Settings | concentration in plasma [ng/mL]
Rat [20] | 2730

CC(C)[C@]12CC(=O)[C@H](C)[C@H]1C2 [alpha-Thujone]
Settings | concentration in brain [ng/g] | concentration in plasma [ng/mL]
Rat [22] | – | 243
Rat [23] | – | 464
Rat [24] | 13.2 | –
Rat [25] | – | 186
Rat [26] | 87.7 | –
Rat [27] | 117 | –
Rat [28] | 5490 | –
Rat [29] | – | 323
Rat [30] | 176 | –
Rat [31] | 285 | –
Rat [32] | – | 560
Rat [33] | 2340 | –

OCC(Cl)(Cl)Cl [trichloroethanol]
human
Settings | concentration in blood [ng/mL]
0 h | 7540
18 h | 3770
24 h | 7410
42 h | 2960
48 h | 6640
66 h | 2540
72 h | 6900
90 h | 3410
96 h | 6090

Settings | concentration in blood [ng/mL]
human, -6 h, during exposure | 222
